Molecules are shown by their SMILES.

Assay [1] addresses Genome polyprotein (dengue virus type 2) (UniProt P12823). The assay can be described thus: Inhibition of Dengue virus serotype 2 NS2B-NS3 protease at 50 uM.
Assay [2] concerns Escherichia coli. The assay can be described thus: Inhibition of wild-type Escherichia coli MurD compound preincubated for 10 mins before substrate addition at 25 uM measured after 15 mins by LC-MS method. The method in brief: (§1)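 E. coli wild-type enzyme (4 nM) was preincubated with 25 μM compound for 10 min at 37 °C. Enzymatically generated nucleotide-sugar substrate (~200 μM) plus ATP (~200 μM), or NADPH 200 μM for MurB, was added for 10 min. Reactions were started with amino-acid cosubstrate (MurC–F) or EP-UNAG (MurB), run 15 min at 37 °C, and quenched with formic acid. Product was measured by negative-ESI LC-MS EIC peak area. MgCl2: MurC 10, MurD/E 2, MurF 5 mM; MurB had 5 mM KCl. All in 50 mM NH4HCO3, 0.07% BSA, 1% DMSO; triplicate.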

In assay [3] the test system is Escherichia coli. Kind of assay: Inhibition of wild-type Escherichia coli MurE compound preincubated for 10 mins before substrate addition at 25 uM measured after 15 mins by LC-MS method. In short, it runs like this: as §1
Assay [4] deals with Genome polyprotein (West Nile virus) (UniProt P06935). The assay can be described thus: Inhibition of West Nile virus NS2B-NS3 protease at 50 uM.
Assay [5] deals with Escherichia coli. Kind of assay: Inhibition of wild-type Escherichia coli MurC compound preincubated for 10 mins before substrate addition at 25 uM measured after 15 mins by LC-MS method. The method in brief:
as §1

For assay [6], the system named is Escherichia coli. The assay can be described thus: Inhibition of wild-type Escherichia coli MurA compound preincubated for 10 mins before substrate addition at 25 uM measured after 15 mins by LC-MS method.
For assay [7], the target named is Prothrombin (Bos taurus) (UniProt P00735). The assay can be described thus: Inhibition of Bovine thrombin using Boc-Val-Pro-Arg-AMC as substrate compound preincubated at 25 uM for 15 mins by fluorescence assay. The method in brief: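 Bovine thrombin (final 10 nM) was preincubated 15 min with 25 μM compound in 50 mM Tris-HCl pH 7.5, 150 mM NaCl, 0.05% Tween 20. The reaction was started with Boc-Val-Pro-Arg-AMC (50 μM final). Fluorescence (ex 355/em 460 nm) was monitored continuously for 10 min; activity taken as slope (RFU/s). Triplicate.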

Assay [8] concerns Escherichia coli. The assay can be described thus: Inhibition of wild-type Escherichia coli MurB compound preincubated for 10 mins before substrate addition at 25 uM measured after 15 mins by LC-MS method. The method in brief: as §1
Assay [9] in a line: GSH reactivity of the compound assessed as adducts formation by RP-HPLC analysis. The method in brief: (§2)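 Fresh aqueous glutathione (10 mM solution) was added to 50 mM Tris-maleate buffer, pH 7.5. The reaction was started with compound from 10 mM DMSO stock (final 250 μM). Mixtures were followed by reversed-phase HPLC on an ODS column with a gradient to 100% B; rate constants are given in l·mol⁻¹·s⁻¹.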

Assay [10] deals with Methionine aminopeptidase 1 (Homo sapiens) (UniProt P53582). Kind of assay: Inhibition of human MetAP at 25 uM after 20 mins by HPLC analysis. In short, it runs like this: (§3)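 Endpoint assay. Enzyme (50 nM) was preincubated with 25 μM compound for 20 min at 37 °C in 50 mM Tris pH 7.5, 100 mM NaCl, 100 μM CoCl2, 0.075% BSA. MGMM substrate (400 μM) was then added for 15 min (human MetAP-1) or 20 min (E. coli MetAP). Reactions were stopped with TFA. GMM product was quantified by RP-HPLC, UV 214 nm. Triplicate.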

Assay [11] has as its system Escherichia coli. The assay can be described thus: Inhibition of wild-type Escherichia coli MurF compound preincubated for 10 mins before substrate addition at 25 uM measured after 15 mins by LC-MS method. In short, it runs like this: as §1
Assay [12] has as its system Escherichia coli. The assay can be described thus: Inhibition of Escherichia coli MetAP at 25 uM after 20 mins by HPLC analysis. In short, it runs like this: as §3
Assay [13] relates to HeLa. Kind of assay: Cytotoxicity against human HeLa cells assessed as reduction in cell viability after 24 hrs by CellTiter-Blue assay. In kind it is cell-based. In short, it runs like this:
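HeLa cells seeded in triplicate at 5×10^3 cells/well and grown 24 h at 37 °C/5% CO2. Compounds at varying concentrations were added as a 2x stock in phenol-red-free DMEM with FBS, penicillin/streptomycin, sodium pyruvate and L-glutamine, then left 24 h. Medium was replaced with CellTiter-Blue medium for 3 h. A570/A610 was read after background subtraction, as % of untreated controls; EC50 derived.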

A short description of assay [14]: GSH reactivity of the compound assessed as adducts formation meaured over 3 hrs by RP-HPLC analysis. In short, it runs like this:
as §2

Chain of Genome polyprotein (West Nile virus) (P06935 whole entry): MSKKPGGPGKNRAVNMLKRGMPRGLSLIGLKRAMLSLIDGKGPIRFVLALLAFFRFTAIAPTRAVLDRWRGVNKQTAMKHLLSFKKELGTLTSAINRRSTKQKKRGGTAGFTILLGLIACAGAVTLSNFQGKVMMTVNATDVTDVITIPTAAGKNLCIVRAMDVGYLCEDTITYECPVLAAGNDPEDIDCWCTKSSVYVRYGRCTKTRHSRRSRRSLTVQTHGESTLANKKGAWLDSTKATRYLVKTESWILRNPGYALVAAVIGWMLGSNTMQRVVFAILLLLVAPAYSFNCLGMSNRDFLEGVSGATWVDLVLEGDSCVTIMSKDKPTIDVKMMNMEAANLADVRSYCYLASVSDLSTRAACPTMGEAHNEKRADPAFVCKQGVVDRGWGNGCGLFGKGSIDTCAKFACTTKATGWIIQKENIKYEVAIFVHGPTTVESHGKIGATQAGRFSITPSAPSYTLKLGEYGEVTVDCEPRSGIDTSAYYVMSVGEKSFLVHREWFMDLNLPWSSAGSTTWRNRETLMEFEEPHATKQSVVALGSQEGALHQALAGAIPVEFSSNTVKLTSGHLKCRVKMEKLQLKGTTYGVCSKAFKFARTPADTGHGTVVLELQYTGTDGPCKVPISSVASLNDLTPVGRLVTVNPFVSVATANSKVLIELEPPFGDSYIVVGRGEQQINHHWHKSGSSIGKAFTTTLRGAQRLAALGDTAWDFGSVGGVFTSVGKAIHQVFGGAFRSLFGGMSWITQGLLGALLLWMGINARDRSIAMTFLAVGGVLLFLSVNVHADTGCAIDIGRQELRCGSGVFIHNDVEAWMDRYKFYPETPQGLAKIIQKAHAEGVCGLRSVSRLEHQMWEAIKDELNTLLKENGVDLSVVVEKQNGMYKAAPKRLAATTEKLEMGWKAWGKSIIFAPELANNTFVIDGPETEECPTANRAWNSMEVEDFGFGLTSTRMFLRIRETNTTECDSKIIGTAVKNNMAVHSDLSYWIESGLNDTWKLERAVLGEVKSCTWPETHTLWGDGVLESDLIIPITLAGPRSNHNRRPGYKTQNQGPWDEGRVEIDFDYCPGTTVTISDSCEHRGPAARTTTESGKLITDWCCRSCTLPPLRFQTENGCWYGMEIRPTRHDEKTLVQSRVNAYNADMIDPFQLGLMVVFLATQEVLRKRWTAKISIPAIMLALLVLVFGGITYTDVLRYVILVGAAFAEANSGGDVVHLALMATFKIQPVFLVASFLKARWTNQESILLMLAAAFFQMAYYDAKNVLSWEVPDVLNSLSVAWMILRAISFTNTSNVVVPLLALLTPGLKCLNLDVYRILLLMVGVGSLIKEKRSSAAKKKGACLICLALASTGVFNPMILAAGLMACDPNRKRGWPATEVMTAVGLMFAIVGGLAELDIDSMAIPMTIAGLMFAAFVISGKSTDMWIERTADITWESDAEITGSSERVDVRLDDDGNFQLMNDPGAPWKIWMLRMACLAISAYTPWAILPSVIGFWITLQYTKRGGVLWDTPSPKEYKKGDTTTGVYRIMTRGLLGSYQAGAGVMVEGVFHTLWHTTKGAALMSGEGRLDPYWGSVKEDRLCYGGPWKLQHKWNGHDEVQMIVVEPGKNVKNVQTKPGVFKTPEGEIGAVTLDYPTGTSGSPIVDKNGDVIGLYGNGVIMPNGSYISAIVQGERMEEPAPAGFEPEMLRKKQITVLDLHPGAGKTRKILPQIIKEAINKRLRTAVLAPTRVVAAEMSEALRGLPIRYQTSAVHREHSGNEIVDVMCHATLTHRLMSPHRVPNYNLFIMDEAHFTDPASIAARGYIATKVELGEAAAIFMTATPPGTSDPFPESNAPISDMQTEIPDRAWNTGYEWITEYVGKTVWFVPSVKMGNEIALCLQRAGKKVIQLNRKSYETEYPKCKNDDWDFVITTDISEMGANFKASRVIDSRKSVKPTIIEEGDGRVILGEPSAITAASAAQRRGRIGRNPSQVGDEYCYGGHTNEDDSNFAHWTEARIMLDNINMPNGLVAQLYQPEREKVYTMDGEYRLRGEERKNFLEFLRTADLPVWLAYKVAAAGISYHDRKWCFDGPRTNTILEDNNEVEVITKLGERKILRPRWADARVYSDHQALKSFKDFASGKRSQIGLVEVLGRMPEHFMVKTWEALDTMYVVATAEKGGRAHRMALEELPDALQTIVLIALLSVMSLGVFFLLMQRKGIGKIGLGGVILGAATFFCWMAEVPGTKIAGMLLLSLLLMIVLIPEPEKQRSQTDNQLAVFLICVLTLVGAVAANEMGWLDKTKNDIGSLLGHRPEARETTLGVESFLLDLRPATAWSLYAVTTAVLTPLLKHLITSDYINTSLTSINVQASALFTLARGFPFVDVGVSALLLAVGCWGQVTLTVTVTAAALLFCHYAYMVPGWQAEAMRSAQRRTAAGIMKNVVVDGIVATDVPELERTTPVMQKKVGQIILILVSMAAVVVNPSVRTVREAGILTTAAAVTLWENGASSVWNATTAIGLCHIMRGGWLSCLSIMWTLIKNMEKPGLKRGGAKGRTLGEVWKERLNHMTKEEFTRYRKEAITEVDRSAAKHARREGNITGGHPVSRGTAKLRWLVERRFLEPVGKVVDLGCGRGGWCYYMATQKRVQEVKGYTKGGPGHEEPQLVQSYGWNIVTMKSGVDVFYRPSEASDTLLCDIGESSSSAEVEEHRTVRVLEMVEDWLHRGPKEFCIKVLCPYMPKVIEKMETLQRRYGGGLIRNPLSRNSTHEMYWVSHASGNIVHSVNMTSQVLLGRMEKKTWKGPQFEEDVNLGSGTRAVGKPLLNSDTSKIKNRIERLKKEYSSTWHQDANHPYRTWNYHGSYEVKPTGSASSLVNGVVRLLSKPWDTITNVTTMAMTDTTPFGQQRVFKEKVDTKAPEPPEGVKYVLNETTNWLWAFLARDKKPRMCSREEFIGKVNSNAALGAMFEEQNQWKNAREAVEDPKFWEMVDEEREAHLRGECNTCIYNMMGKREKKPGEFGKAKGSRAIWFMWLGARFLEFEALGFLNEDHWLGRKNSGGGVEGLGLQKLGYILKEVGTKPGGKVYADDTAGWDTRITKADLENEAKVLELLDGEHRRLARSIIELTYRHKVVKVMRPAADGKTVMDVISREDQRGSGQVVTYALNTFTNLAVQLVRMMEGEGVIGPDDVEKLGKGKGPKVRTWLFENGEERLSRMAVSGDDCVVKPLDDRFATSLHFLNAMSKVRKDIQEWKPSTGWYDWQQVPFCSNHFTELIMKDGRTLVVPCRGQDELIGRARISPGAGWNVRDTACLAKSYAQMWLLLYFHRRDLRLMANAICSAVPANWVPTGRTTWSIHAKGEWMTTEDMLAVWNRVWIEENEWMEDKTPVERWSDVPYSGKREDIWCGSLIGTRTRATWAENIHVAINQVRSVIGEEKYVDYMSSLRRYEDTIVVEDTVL

For `C=CCNc1ccccc1`, the inhibition (in general, the percentage by which the read-out fell short of the control) in assay [1] was under 15%; in assay [2] it was under 15%; in [3], under 15%; in [4], under 15%; in assay [5], under 15%; in [6], 16%. In addition, the inhibition is under 15% in assay [7]; under 15% in [8]; 22% in assay [10]; under 15% in [11]; under 15% in [12]. In addition, the Activity in [9] was under 0.1 L/mol/s. For the same compound, in [13], the concentration giving a half-maximal response (EC50) (usually the concentration that produces a half-maximal response) was over 100 µM.

Consider `C=CC(=O)Nc1ccc(OC)cc1`, for which the inhibition in assay [1], in assay [2], in assay [3], in assay [4], in assay [5] and in [6] was under 15% each time. For the same compound, the inhibition in assay [7], in [8], in [10], in assay [11] and in [12] was under 15% each time. Besides, the values for the Activity in assay [14] and in assay [9] were under 5% and under 0.1 L/mol/s, respectively.

In the case of `CCCCNC(=O)CCl`, the inhibition was under 15% in [1]; under 15% in assay [2]; 15% in [3]; under 15% in [4]; under 15% in assay [5]; under 15% in [6]. Further, the inhibition in assay [7], in assay [8], in [10], in [11] and in assay [12] was under 15% in each case. In addition, the Activity in assay [9] is under 0.1 L/mol/s. Also, the half-maximal effective concentration (EC50) in assay [13] is over 100 µM.

On to `C=CC(=O)Nc1ccc([N+](=O)[O-])cc1`, for which the inhibition in [1], in assay [2], in assay [3], in [4], in assay [5] and in assay [6] was under 15% throughout. For the same compound, the inhibition in assay [7], in assay [8], in assay [10], in assay [11] and in assay [12] was under 15% throughout. Besides, the values for the Activity in assay [14] and in assay [9] were under 5% and under 0.1 L/mol/s, respectively.

For `C=CC(=O)Nc1ccc(F)cc1`, the inhibition in assay [1], in assay [2], in assay [3], in assay [4], in assay [5] and in [6] was under 15% in each case. Also, the inhibition in [7], in assay [8], in assay [10], in assay [11] and in assay [12] was under 15% throughout. Also, the results for the Activity in assay [14] and in assay [9] were under 5% and under 0.1 L/mol/s, respectively.

As to `BrC1=NOC(c2ccccc2)C1` (configuration not stated), the inhibition in assay [1] was under 15%; in assay [2], under 17%; in [3], under 15%; in [4] it was under 15%; in assay [5] it was under 15%; in [6] it was under 15%. Moreover, the inhibition in [7], in [8], in assay [10], in assay [11] and in [12] was under 15% each time. Besides, in assay [9], the Activity is under 0.1 L/mol/s.

With `N#CCNC(=O)c1ccccc1`, the inhibition was under 15% in assay [1]; under 15% in [2]; under 15% in [3]; 23% in assay [4]; under 15% in [5]; under 15% in [6]. The inhibition in assay [7] is under 15%; in assay [8], 17%; in assay [10], under 15%; in assay [11], under 15%; in assay [12], under 15%. Further, the Activity in [9] was under 0.1 L/mol/s. Moreover, the half-maximal effective concentration (EC50) in assay [13] is over 100 µM.

In the case of `C=CCNC`, the inhibition in assay [1], in assay [2], in assay [3], in assay [4], in assay [5] and in assay [6] was under 15% throughout. Besides, the inhibition in assay [7], in assay [8], in [10], in assay [11] and in assay [12] was under 15% each time. Further, in assay [9], the Activity was under 0.1 L/mol/s.

As to `N#CCNC(=O)/C=C/c1ccccc1`, the inhibition was 17% in assay [1]; under 17% in assay [2]; under 15% in assay [3]; 18% in assay [4]; under 15% in assay [5]; under 15% in [6]. Moreover, the inhibition in assay [7], in assay [8], in [10], in [11] and in assay [12] was under 15% throughout. Also, in assay [9], the Activity was under 0.1 L/mol/s. Further, in assay [13], the EC50 was over 100 µM.

For `CC(=O)Nc1ccc([N+](=O)[O-])cc1`, the inhibition in assay [1], in assay [2], in [3], in [4], in assay [5] and in [6] was under 15% throughout. Further, the inhibition in [7], in assay [8], in [10], in assay [11] and in assay [12] was under 15% each time. Besides, in assay [9], the Activity was under 0.1 L/mol/s.

On to `CCCCNC(=O)CC#N`, for which the inhibition in assay [1], in assay [2], in assay [3], in assay [4], in assay [5] and in assay [6] was under 15% in each case. The inhibition in [7], in assay [8], in [10], in [11] and in [12] was under 15% each time. Further, in assay [9], the Activity is under 0.1 L/mol/s. The EC50 in [13] is over 100 µM.

As to `C=CCNc1ccc([N+](=O)[O-])cc1`, the inhibition in assay [1], in assay [2], in assay [3], in assay [4], in [5] and in assay [6] was under 15% each time. The inhibition in assay [7] is under 15%; in [8], 20%; in assay [10], under 15%; in assay [11], under 15%; in assay [12] it was under 15%. In assay [9], the Activity is under 0.1 L/mol/s.

Take `C=CCNCCCC`: the inhibition in assay [1], in assay [2], in [3], in assay [4], in assay [5] and in assay [6] was under 15% each time. In addition, the inhibition in assay [7] is under 15%; in assay [8], 19%; in [10], under 15%; in assay [11] it was under 15%; in assay [12], under 15%. In addition, the Activity in assay [9] is under 0.1 L/mol/s. In addition, the concentration for a half-maximal effect (EC50) in assay [13] is over 100 µM.

As for `C=CCNc1ccc(C)cc1`, the inhibition in [1], in assay [2], in [3], in assay [4], in assay [5] and in [6] was under 15% each time. The inhibition is under 15% in [7]; under 15% in assay [8]; under 15% in assay [10]; 15% in assay [11]; under 15% in [12]. Moreover, the Activity in [9] was under 0.1 L/mol/s.

The record behind these values is ChEMBL document CHEMBL3352149, “Promiscuity and selectivity in covalent enzyme inhibition: a systematic study of electrophilic fragments” (J Med Chem, 2014).
